One data set concerns Plasma. The data set is described as follows: Induction of pre-beta HDL formation in human plasma after 2 hrs by ELISA. The class given is functional, cell-free. Put shortly:
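Increasing peptide concentrations were incubated with normal human plasma at 37 °C for 2 h. Pre-β HDL was quantified by a commercial human pre-β HDL ELISA.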
(In general: In an ELISA, binding on a coated surface is turned into a signal by an enzyme label.)

Data set [1] deals with Phospholipid-transporting ATPase ABCA1 (Mus musculus, UniProt P41233). The data set is described as follows: Induction of ABCA1-mediated [3H]cholesterol efflux in mouse RAW 264.7 macrophages after 24 hrs.
Data set [2] is described as follows: Plasma concentration in C57/BL6 mouse at 60 mg/kg, sc after 3 hrs. The format is ADME, organism-based, C57Bl/6. Also on record: dose 60 mg/kg, route subcutaneous. The method, boiled down:
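Male C57Bl/6 mice were dosed subcutaneously with peptide in 50 mM mannitol/PBS. Serum was taken by cardiac puncture, and peptide was measured by LC–MS/MS after acetonitrile protein precipitation.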

Data set [3] deals with Lipoprotein lipase (Bos taurus) (UniProt P11151). The data set is described as follows: Inhibition of Lipoprotein lipase in vitro.
Data set [4] deals with Mus musculus. The data set is described as follows: Effect on triglyceride level in C57/BL6 mouse at 20 mg/kg, sc after 1 hr. The format is functional, organism-based. To be noted: C57Bl/6. Set-up: dose 20 mg/kg. Put shortly: (§1)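 Male C57Bl/6 mice (≥12 weeks, chow-fed) given peptide subcutaneously in 50 mM mannitol/PBS vehicle. Serum was collected by cardiac puncture at 1 or 3 h, clotted 1 h at room temperature and spun at 10,000g. Serum triglyceride was measured by enzymatic colorimetric assay, with 3–5 animals per dose and time point.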

Data set [5] concerns Mus musculus. The data set is described as follows: Effect on triglyceride level in C57/BL6 mouse at 20 mg/kg, sc after 3 hrs. The class given is functional, organism-based. Also on record: dose 20 mg/kg. Conditions: C57Bl/6. The method, boiled down: as §1
For data set [6], the system named is Mus musculus. The data set is described as follows: Effect on triglyceride level in C57/BL6 mouse at 60 mg/kg, sc after 1 hr. Conditions: C57Bl/6. Set-up: dose 60 mg/kg. The class given is functional, organism-based. Put shortly: as §1

Calls of active or inactive are those of the source. No cut-off for these calls is given here. *1 amine or outer side, *2 acyl side, *3 side chain or, on linkers, in order; H or OH if unused. Where a SMILES comes first, the peptide text is derived from it. [ ]: non-standard residue; d: D form. Gly(oct-7-en-1-yl) = C=CCCCCCC[C@H](N)C(=O)O; Ala(5-hexenyl) = C=CCCCCC[C@H](N)C(=O)O; dNle(6-vinyl) = C=CCCCC[C@@H](N)C(=O)O; Gly(octyl) = CCCCCCCC[C@H](N)C(=O)O; X1 = CCCCCCC[C@H](N[*:1])C(=O)[*:2]

Phospholipid-transporting ATPase ABCA1, sequence (P41233 whole entry): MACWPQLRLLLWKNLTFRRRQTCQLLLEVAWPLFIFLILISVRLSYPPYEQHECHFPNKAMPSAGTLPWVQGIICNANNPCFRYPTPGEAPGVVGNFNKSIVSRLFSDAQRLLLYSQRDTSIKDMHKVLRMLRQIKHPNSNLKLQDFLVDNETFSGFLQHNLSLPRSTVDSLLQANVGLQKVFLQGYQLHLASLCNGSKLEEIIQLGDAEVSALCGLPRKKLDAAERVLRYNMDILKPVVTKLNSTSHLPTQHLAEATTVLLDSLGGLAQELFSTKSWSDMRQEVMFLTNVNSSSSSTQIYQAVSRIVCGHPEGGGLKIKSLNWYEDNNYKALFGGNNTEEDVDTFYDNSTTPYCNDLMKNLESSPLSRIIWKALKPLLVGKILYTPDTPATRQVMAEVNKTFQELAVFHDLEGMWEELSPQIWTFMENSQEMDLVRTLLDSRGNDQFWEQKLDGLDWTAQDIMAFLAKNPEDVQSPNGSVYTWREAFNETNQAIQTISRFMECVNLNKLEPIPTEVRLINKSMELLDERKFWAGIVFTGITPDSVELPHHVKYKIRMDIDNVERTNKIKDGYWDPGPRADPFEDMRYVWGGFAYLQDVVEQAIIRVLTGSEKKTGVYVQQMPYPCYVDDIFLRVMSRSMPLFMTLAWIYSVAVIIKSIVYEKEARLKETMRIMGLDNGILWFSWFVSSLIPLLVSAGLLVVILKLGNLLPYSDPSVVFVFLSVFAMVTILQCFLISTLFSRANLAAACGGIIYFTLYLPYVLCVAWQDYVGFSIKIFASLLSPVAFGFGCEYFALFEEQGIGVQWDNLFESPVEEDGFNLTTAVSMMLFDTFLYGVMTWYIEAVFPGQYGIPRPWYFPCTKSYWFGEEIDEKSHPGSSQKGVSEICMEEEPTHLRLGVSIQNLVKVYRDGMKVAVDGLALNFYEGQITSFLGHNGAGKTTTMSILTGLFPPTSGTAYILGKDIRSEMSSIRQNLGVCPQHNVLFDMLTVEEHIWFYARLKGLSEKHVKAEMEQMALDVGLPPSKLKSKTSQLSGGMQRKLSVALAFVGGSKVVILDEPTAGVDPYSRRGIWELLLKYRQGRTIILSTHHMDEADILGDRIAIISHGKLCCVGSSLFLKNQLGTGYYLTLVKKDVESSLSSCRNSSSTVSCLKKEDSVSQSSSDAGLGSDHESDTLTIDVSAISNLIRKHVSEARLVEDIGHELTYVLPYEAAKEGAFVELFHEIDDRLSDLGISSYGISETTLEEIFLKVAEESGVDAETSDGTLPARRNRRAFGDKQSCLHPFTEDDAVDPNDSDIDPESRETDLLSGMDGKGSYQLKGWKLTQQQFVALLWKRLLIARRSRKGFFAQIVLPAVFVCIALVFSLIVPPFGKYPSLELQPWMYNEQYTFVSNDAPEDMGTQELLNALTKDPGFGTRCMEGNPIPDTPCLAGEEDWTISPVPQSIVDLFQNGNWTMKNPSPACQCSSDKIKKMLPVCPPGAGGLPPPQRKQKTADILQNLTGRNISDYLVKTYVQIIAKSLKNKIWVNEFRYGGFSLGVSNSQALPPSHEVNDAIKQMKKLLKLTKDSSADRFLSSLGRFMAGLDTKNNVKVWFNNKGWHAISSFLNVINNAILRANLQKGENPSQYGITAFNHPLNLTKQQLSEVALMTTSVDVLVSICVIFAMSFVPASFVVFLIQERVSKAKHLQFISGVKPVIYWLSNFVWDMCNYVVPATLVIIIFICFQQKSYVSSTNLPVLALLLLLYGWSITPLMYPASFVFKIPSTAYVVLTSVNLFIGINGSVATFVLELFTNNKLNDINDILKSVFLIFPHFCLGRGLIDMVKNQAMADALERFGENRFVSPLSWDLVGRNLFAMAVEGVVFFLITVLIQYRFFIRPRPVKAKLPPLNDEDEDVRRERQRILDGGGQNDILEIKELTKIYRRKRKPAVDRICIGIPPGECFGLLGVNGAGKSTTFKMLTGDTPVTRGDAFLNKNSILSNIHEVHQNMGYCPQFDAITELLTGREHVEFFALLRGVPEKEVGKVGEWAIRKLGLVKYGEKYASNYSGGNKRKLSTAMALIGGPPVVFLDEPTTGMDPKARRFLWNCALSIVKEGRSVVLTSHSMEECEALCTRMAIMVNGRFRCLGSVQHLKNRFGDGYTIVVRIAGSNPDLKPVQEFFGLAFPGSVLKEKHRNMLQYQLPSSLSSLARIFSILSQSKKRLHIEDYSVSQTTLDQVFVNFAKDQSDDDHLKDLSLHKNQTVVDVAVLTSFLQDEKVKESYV

Take `C=CCCCCCC[C@H](NC(=O)[C@H](CCC(=O)O)NC(=O)[C@H](CC(N)=O)NC(=O)[C@H](CC(C)C)NC(=O)[C@H](CCCCN)NC(=O)[C@H](CCC(=O)O)NC(=O)[C@H](CCCNC(=N)N)NC(=O)[C@H](Cc1ccccc1)NC(=O)[C@H](CCC(=O)O)NC(=O)[C@H](CC(=O)O)NC(=O)[C@H](CC(C)C)NC(=O)[C@@H](NC(=O)[C@@H]1CCCN1C(C)=O)C(C)C)C(=O)N[C@@H](CC(C)C)C(=O)N[C@@H](CCC(=O)O)C(=O)N[C@@H](C)C(=O)N[C@@H](CC(C)C)C(=O)N[C@@H](CCCCN)C(=O)N[C@@H](CCC(N)=O)C(=O)N[C@@H](CCCCN)C(=O)N[C@@H](CC(C)C)C(=O)N[C@@H](CCCCN)C(N)=O` (Ac-PVLDEFREKLNE[Gly(oct-7-en-1-yl)]LEALKQKLK-NH2): in the data set with Plasma, the Activity entry was “Dose-dependent effect”.
On to `CCCCCCCC[C@H](NC(=O)[C@H](CCC(=O)O)NC(=O)[C@H](CC(N)=O)NC(=O)[C@H](CC(C)C)NC(=O)[C@H](CCCCN)NC(=O)[C@H](CCC(=O)O)NC(=O)[C@H](CCCN=C(N)N)NC(=O)[C@H](Cc1ccccc1)NC(=O)[C@H](CCC(=O)O)NC(=O)[C@H](CC(=O)O)NC(=O)[C@H](CC(C)C)NC(=O)[C@@H](NC(=O)[C@@H]1CCCN1C(C)=O)C(C)C)C(=O)N[C@@H](CC(C)C)C(=O)N[C@@H](CCC(=O)O)C(=O)N[C@@H](C)C(=O)N[C@@H](CC(C)C)C(=O)N[C@@H](CCCCN)C(=O)N[C@@H](CCC(N)=O)C(=O)N[C@@H](CCCCN)C(=O)N[C@@H](CC(C)C)C(=O)N[C@@H](CCCCN)C(N)=O` (Ac-PVLDEFREKLNE[Gly(octyl)]LEALKQKLK-NH2), for which, in data set [1], the response was half-maximal at 0.7 µM (EC50). In data set [2], this molecule showed a concentration at 3 h of 188 µM.
Turning to `CCCCCCCC[C@H](NC(=O)[C@H](CCC(=O)O)NC(=O)[C@H](CC(N)=O)NC(=O)[C@H](CC(C)C)NC(=O)[C@H](CCCCN)NC(=O)[C@H](CCC(=O)O)NC(=O)[C@H](CCCNC(=N)N)NC(=O)[C@H](Cc1ccccc1)NC(=O)[C@H](CCC(=O)O)NC(=O)[C@H](CC(=O)O)NC(=O)[C@H](CC(C)C)NC(=O)[C@@H](NC(=O)[C@@H]1CCCN1C(C)=O)C(C)C)C(=O)N[C@@H](CC(C)C)C(=O)N[C@@H](CCC(=O)O)C(=O)N[C@@H](C)C(=O)N[C@@H](CC(C)C)C(=O)N[C@@H](CCCCN)C(=O)N[C@@H](CCC(N)=O)C(=O)N[C@@H](CCCCN)C(=O)N[C@@H](CC(C)C)C(=O)N[C@@H](CCCCN)C(N)=O` (Ac-PVLDEFREKLNE[Gly(octyl)]LEALKQKLK-NH2), the Activity result with Plasma is “Dose-dependent effect”. For the same molecule, half-maximal inhibition in data set [3] (IC50) was put at 88 µM. Further, the outcome in the data set on Mus musculus [4], in the data set on Mus musculus [5] and in the data set on Mus musculus [6] was inactive.
For `CCCCCCC[C@H](NC(=O)[C@H](CCC(=O)O)NC(=O)[C@H](CC(N)=O)NC(=O)[C@H](CC(C)C)NC(=O)[C@H](CCCCN)NC(=O)[C@H](CCC(=O)O)NC(=O)[C@H](CCCNC(=N)N)NC(=O)[C@H](Cc1ccccc1)NC(=O)[C@H](CCC(=O)O)NC(=O)[C@H](CC(=O)O)NC(=O)[C@H](CC(C)C)NC(=O)[C@@H](NC(=O)[C@@H]1CCCN1C(C)=O)C(C)C)C(=O)N[C@@H](CC(C)C)C(=O)N[C@@H](CCC(=O)O)C(=O)N[C@@H](C)C(=O)N[C@@H](CC(C)C)C(=O)N[C@@H](CCCCN)C(=O)N[C@@H](CCC(N)=O)C(=O)N[C@@H](CCCCN)C(=O)N[C@@H](CC(C)C)C(=O)N[C@@H](CCCCN)C(N)=O` (Ac-PVLDEFREKLNE[X1]LEALKQKLK-NH2), the Activity entry in the data set with Plasma is “Dose-dependent effect”.
In data set [1], `C=CCCCCC[C@H](NC(=O)[C@H](CCC(=O)O)NC(=O)[C@H](CC(N)=O)NC(=O)[C@H](CC(C)C)NC(=O)[C@H](CCCCN)NC(=O)[C@H](CCC(=O)O)NC(=O)[C@H](CCCN=C(N)N)NC(=O)[C@@H](CCCCC=C)NC(=O)[C@H](CCC(=O)O)NC(=O)[C@H](CC(=O)O)NC(=O)[C@H](CC(C)C)NC(=O)[C@@H](NC(=O)[C@@H]1CCCN1C(C)=O)C(C)C)C(=O)N[C@@H](CC(C)C)C(=O)N[C@@H](CCC(=O)O)C(=O)N[C@@H](C)C(=O)N[C@@H](CC(C)C)C(=O)N[C@@H](CCCCN)C(=O)N[C@@H](CCC(N)=O)C(=O)N[C@@H](CCCCN)C(=O)N[C@@H](CC(C)C)C(=O)N[C@@H](CCCCN)C(N)=O` (Ac-PVLDE[dNle(6-vinyl)]REKLNE[Ala(5-hexenyl)]LEALKQKLK-NH2) registered an EC50 of 0.8 µM. The same molecule returned a concentration at 3 h in data set [2] of 116 µM.
For the molecule `C=CCCCCC[C@H](NC(=O)[C@H](CCC(=O)O)NC(=O)[C@H](CC(N)=O)NC(=O)[C@H](CC(C)C)NC(=O)[C@H](CCCCN)NC(=O)[C@H](CCC(=O)O)NC(=O)[C@H](CCCNC(=N)N)NC(=O)[C@@H](CCCCC=C)NC(=O)[C@H](CCC(=O)O)NC(=O)[C@H](CC(=O)O)NC(=O)[C@H](CC(C)C)NC(=O)[C@@H](NC(=O)[C@@H]1CCCN1C(C)=O)C(C)C)C(=O)N[C@@H](CC(C)C)C(=O)N[C@@H](CCC(=O)O)C(=O)N[C@@H](C)C(=O)N[C@@H](CC(C)C)C(=O)N[C@@H](CCCCN)C(=O)N[C@@H](CCC(N)=O)C(=O)N[C@@H](CCCCN)C(=O)N[C@@H](CC(C)C)C(=O)N[C@@H](CCCCN)C(N)=O` (Ac-PVLDE[dNle(6-vinyl)]REKLNE[Ala(5-hexenyl)]LEALKQKLK-NH2), the Activity result in the data set on Plasma is “Dose-dependent effect”. Besides, the IC50 in data set [3] was found to be 100 µM. The result in the data set with Mus musculus [4], with Mus musculus [5] and in the data set with Mus musculus [6] was inactive.
As for `C=CCCCCC[C@H](NC(=O)[C@H](CCC(=O)O)NC(=O)[C@H](CC(N)=O)NC(=O)[C@H](CC(C)C)NC(=O)[C@H](CCCCN)NC(=O)[C@H](CCC(=O)O)NC(=O)[C@H](CCCNC(=N)N)NC(=O)[C@H](Cc1ccccc1)NC(=O)[C@H](CCC(=O)O)NC(=O)[C@H](CC(=O)O)NC(=O)[C@H](CC(C)C)NC(=O)[C@H](CCCCCC=C)NC(=O)[C@@H]1CCCN1C(C)=O)C(=O)N[C@@H](CC(C)C)C(=O)N[C@@H](CCC(=O)O)C(=O)N[C@@H](C)C(=O)N[C@@H](CC(C)C)C(=O)N[C@@H](CCCCN)C(=O)N[C@@H](CCC(N)=O)C(=O)N[C@@H](CCCCN)C(=O)N[C@@H](CC(C)C)C(=O)N[C@@H](CCCCN)C(N)=O` (Ac-P[Ala(5-hexenyl)]LDEFREKLNE[Ala(5-hexenyl)]LEALKQKLK-NH2), the outcome with Plasma was inactive.
`C=CCCCCC[C@H](NC(=O)[C@H](CCC(=O)O)NC(=O)[C@H](CC(N)=O)NC(=O)[C@H](CC(C)C)NC(=O)[C@H](CCCCN)NC(=O)[C@H](CCC(=O)O)NC(=O)[C@H](CCCN=C(N)N)NC(=O)[C@H](CCCCCC=C)NC(=O)[C@H](CCC(=O)O)NC(=O)[C@H](CC(=O)O)NC(=O)[C@H](CC(C)C)NC(=O)[C@H](CCCCCC=C)NC(=O)[C@@H]1CCCN1C(C)=O)C(=O)N[C@@H](CC(C)C)C(=O)N[C@@H](CCC(=O)O)C(=O)N[C@@H](C)C(=O)N[C@@H](CC(C)C)C(=O)N[C@@H](CCCCN)C(=O)N[C@@H](CCC(N)=O)C(=O)N[C@@H](CCCCN)C(=O)N[C@@H](CC(C)C)C(=O)N[C@@H](CCCCN)C(N)=O` (Ac-P[Ala(5-hexenyl)]LDE[Ala(5-hexenyl)]REKLNE[Ala(5-hexenyl)]LEALKQKLK-NH2) yielded a half-maximal effective concentration (EC50) in data set [1] of 1.9 µM.
As to `C=CCCCCC[C@H](NC(=O)[C@H](CCC(N)=O)NC(=O)[C@H](CCCCN)NC(=O)[C@H](CC(C)C)NC(=O)[C@H](C)NC(=O)[C@H](CCC(=O)O)NC(=O)[C@H](CC(C)C)NC(=O)[C@H](CCCCCC=C)NC(=O)[C@H](CCC(=O)O)NC(=O)[C@H](CC(N)=O)NC(=O)[C@H](CC(C)C)NC(=O)[C@H](CCCCN)NC(=O)[C@H](CCC(=O)O)NC(=O)[C@H](CCCNC(=N)N)NC(=O)[C@H](CCCCCC=C)NC(=O)[C@H](CCC(=O)O)NC(=O)[C@H](CC(=O)O)NC(=O)[C@H](CC(C)C)NC(=O)[C@H](CCCCCC=C)NC(=O)[C@@H]1CCCN1C(C)=O)C(=O)N[C@@H](CC(C)C)C(=O)N[C@@H](CCCCN)C(N)=O` (Ac-P[Ala(5-hexenyl)]LDE[Ala(5-hexenyl)]REKLNE[Ala(5-hexenyl)]LEALKQ[Ala(5-hexenyl)]LK-NH2), in data set [1], the EC50 came out at 6.7 µM.
Regarding `CC(=O)N[C@H](CC(=O)O)C(=O)N[C@H](Cc1c[nH]c2ccccc12)C(=O)N[C@H](Cc1ccccc1)C(=O)N[C@H](CCCCN)C(=O)N[C@H](C)C(=O)N[C@H](Cc1ccccc1)C(=O)N[C@H](Cc1ccc(O)cc1)C(=O)N[C@H](CC(=O)O)C(=O)N[C@H](CCCCN)C(=O)N[C@@H](C(=O)N[C@H](C)C(=O)N[C@H](CCC(=O)O)C(=O)N[C@H](CCCCN)C(=O)N[C@H](Cc1ccccc1)C(=O)N[C@H](CCCCN)C(=O)N[C@H](CCC(=O)O)C(=O)N[C@H](C)C(=O)N[C@H](Cc1ccccc1)C(N)=O)C(C)C` (Ac-[dD][dW][dF][dK][dA][dF][dY][dD][dK][dV][dA][dE][dK][dF][dK][dE][dA][dF]-NH2), in data set [1], the EC50 came to 2 µM. In data set [3], this molecule displayed an IC50 of 24 µM.
Take Ac-PVLDEFREKLNEELEALKQKLK-NH2: the EC50 in data set [1] was over 100 µM. The molecule further gave a concentration at 3 h in data set [2] of 0.33 µM.

Broadly, the EC50 is the midpoint of the concentration-response curve. For orientation: IC50 means the concentration at which inhibition is half-maximal.

Values taken from ChEMBL document CHEMBL1629456, “ApoA-I mimetic peptides promote pre-β HDL formation in vivo causing remodeling of HDL and triglyceride accumulation at higher dose” (Bioorg Med Chem, 2010).
